From PubChem BioAssay
A selection: hits, their analogues and other compounds. The true share with any hit is near 1.2%.
CaV13 FRET inh – Primary screen for inhibitors of IQ motif and Ca2+-dependent inactivation inhibitor domain binding in CACNA1D, Förster resonance energy transfer in living cells, … | 340,000 tested, 0.098% active | AID 743397 | HEK cells, CFP/YFP FRET ICDI-IQ, plate reader, 10 min; percent FRET-ratio fall versus neutral wells | inhibition, % at 12.3 µM;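 active = mean replicate inhibition of at least 30% and at least 1% of replicates passing that level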
ARNT-TACC3 inh – ARNT/TACC3 interaction disruption. 390,000 tested, 0.66% active. inhibition, % at 9.99 µM. AlphaScreen His-ARNT PAS-B/GST-TACC3 binding, luminescence; TACC3 fragment carries E629A point mutation. Q9Y6A5;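 active = mean inhibition of replicates at least 50% and at least half of replicates each reaching 50%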
CAL PDZ FP-1 – CAL PDZ (human) peptide binding inhibition; AID 602252; purified CAL PDZ, TMR-peptide fluorescence polarization, 1 h; 300,000 tested, 0.92% active; Q9HD26; inhibition, % at 24.9 µM;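 active = mean inhibition of at least 30% with at least half of replicates also reaching 30%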
CAL PDZ FP-2 – blocks peptide binding to human CAL PDZ domain; AID 504414; inhibition, % at 20 µM; 330,000 tested, 0.02% active; Q9HD26; purified CAL PDZ, TMR-peptide fluorescence polarization, 1 h;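 active = highest replicate inhibition of at least 40%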
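Test system: tagged CAL PDZ domain / Buffer or medium: sodium phosphate/NaCl buffer pH 7.4 with TCEP, IgG, Thesit / Reagent: TMR-labelled reporter peptide T*-PRC34 bound in PDZ groove / Compound dosing: single point, 20 µM / Schedule: 1 h incubation at room temperature before polarization reading / Technique: fluorescence polarization (mP) / Benchmarks: unlabelled peptide, DMSO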
Each line names hits and unclear results; the compound was inactive in the other large screens; ! = a repeat was not active.

C[C@H](CO)N1C[C@H](C)[C@@H](CN(C)C(=O)Nc2ccc(C(F)(F)F)cc2)OCCCC[C@H](C)Oc2ccc(NC(=O)C3CCCCC3)cc2C1=O	none (no result: CaV13 FRET inh, CAL PDZ FP-1, CAL PDZ FP-2)
N#Cc1ccc2c(c1)nc1ccccn12	none
O=C(O)c1ccc(S(=O)(=O)c2ccc3c(c2)C(=O)N(NC(=O)c2ccc(O)cc2)C3=O)cc1	none
O=C(CN1C(=O)COc2ccc(Cl)cc21)NCC1CCCO1 (stereo not drawn)	CAL PDZ FP-1 35
Cc1ccsc1C(=O)NNC(=O)c1cccc(S(=O)(=O)N2CCCC2)c1	CAL PDZ FP-1 83
N#CCc1ccc(OC(=O)Nc2ccccc2)cc1	CAL PDZ FP-1 114 (no result: CAL PDZ FP-2)
CC(=O)Nc1cccc(NC(=O)CSc2nnc3ccccn23)c1	none
Cc1cc(=O)[nH]c(N/N=C/c2c(O)n(-c3ccccc3)c(=O)c3ccccc23)n1	ARNT-TACC3 inh 72
CCCNC(=O)Nc1ccc2c(c1)C(=O)N(C)C[C@@H](OC)[C@@H](C)CN(C(C)=O)[C@@H](C)CO2	none (no result: CaV13 FRET inh, CAL PDZ FP-1, CAL PDZ FP-2)
O=C(NCCCc1ccncc1)C1CCC(=O)N(Cc2ccc(Cl)cc2)C1 (stereo not drawn)	CAL PDZ FP-1 72
O=[N+]([O-])c1cc(-c2nc(-c3ccncc3)no2)cc([N+](=O)[O-])c1	none
CCN1C(=O)c2ccc(C(=O)Nc3ncc(C)s3)cc2C1=O	CAL PDZ FP-1 47
C=CCn1c(O)c(N=NC(=O)CNC(=O)/C=C/c2ccc(OC)cc2)c2ccccc21	CAL PDZ FP-1 59
CN(C)C(CNC(=O)c1cccc(S(=O)(=O)Nc2ccccc2Cl)c1)c1ccco1 (stereo not drawn)	CAL PDZ FP-1 32
Cn1c(-c2ccccc2)cnc1N	ARNT-TACC3 inh 58
Nc1[nH]c(=O)nc(Nc2ccccc2)c1N=O	ARNT-TACC3 inh 28
Cc1c(C=O)c2ccccn2c1C(=O)c1cccs1	CaV13 FRET inh 32.0
C[C@@H]1CCCCO[C@H](CN(C)S(=O)(=O)c2ccc(F)cc2)[C@@H](C)CN([C@H](C)CO)C(=O)c2cc(NC(=O)CCCN(C)C)ccc2O1	none (no result: CaV13 FRET inh, CAL PDZ FP-1, CAL PDZ FP-2)
C[C@H](CO)N1C[C@H](C)[C@H](CN(C)S(=O)(=O)c2cccs2)OCCCC[C@H](C)Oc2ccc(NC(=O)Nc3ccc4c(c3)OCO4)cc2C1=O	none (no result: CaV13 FRET inh, CAL PDZ FP-1, CAL PDZ FP-2)
CC1Nc2ncnc(N3CCOCC3)c2N(Cc2ccccc2)C1=O (stereo not drawn)	ARNT-TACC3 inh 23
Cc1ccc(CNC(=O)C2CCCN(C(=O)Nc3ccc(F)cc3)C2)cc1 (stereo not drawn)	none (no result: CAL PDZ FP-1)
Cc1cc(Br)cc(Cl)c1OC(=O)c1ccncc1	CAL PDZ FP-1 47
COc1cccc(CN(C)C(=O)CN2C(=O)NC(c3ccccc3)(c3ccccc3)C2=O)c1	CAL PDZ FP-1 79
CC(C)CC#Cc1cnc2c(c1)C(=O)N([C@H](C)CO)C[C@@H](C)[C@H](CN(C)C(=O)c1ccc(F)cc1)O2	none (no result: CaV13 FRET inh, CAL PDZ FP-1, CAL PDZ FP-2)
COc1ccc(CN2C(=O)C(C)Nc3ncnc(N4CCN(c5ccccc5)CC4)c32)cc1 (stereo not drawn)	CaV13 FRET inh 63!
CCCCOc1ccc(NC(=O)CSc2cccc3cccnc23)cc1	none
O=C(C[C@H]1C[C@@H]2c3cc(NS(=O)(=O)c4ccc(F)cc4)ccc3O[C@@H]2[C@@H](CO)O1)N1CCCCC1	none (no result: CaV13 FRET inh, CAL PDZ FP-1, CAL PDZ FP-2)
O=C(NCc1ccc(F)cc1)C1CCCN1C(=O)Nc1cccc(F)c1 (stereo not drawn)	CaV13 FRET inh 63.7
CC(C)(C)NC(=O)CCN(/N=C/c1ccc([N+](=O)[O-])o1)C1=NS(=O)(=O)c2ccccc21	ARNT-TACC3 inh 79
C=CCn1c(Cc2csc(N)n2)nnc1SCC(=O)OCC	ARNT-TACC3 inh 46.1
S=C(NCCN1CCOCC1)N/N=C/c1cccs1	none
CCCCOc1ccc(NC(=O)Nc2nnc(C)s2)cc1	CAL PDZ FP-1 60
C[C@@H]1CCCCO[C@@H](CN(C)C)[C@@H](C)CN([C@@H](C)CO)C(=O)c2cc(NS(=O)(=O)c3cccs3)ccc2O1	none (no result: CaV13 FRET inh, CAL PDZ FP-1, CAL PDZ FP-2)
Cc1cc(=O)[nH]c(N/N=C/c2ccc(O)c(O)c2)n1	ARNT-TACC3 inh 67
COc1ccc(S(=O)(=O)Nc2ccc(N(C)C(C)=O)cc2)cc1	none (no result: ARNT-TACC3 inh)
Fc1cccc2sc(N3CCOCC3)nc12	none
Cc1ccc2c(=O)cc(C(=O)Nc3ccc(S(=O)(=O)Nc4onc(C)c4C)cc3)oc2c1	none (no result: CAL PDZ FP-1)
COc1ccc(-c2cnc(N)n2C)cc1	ARNT-TACC3 inh 69
CN(C)CCNc1ccc2nnn3c4ccc(O)cc4c(=O)c1c23	none
Cc1ccc2[nH]c(=O)c(CN(Cc3cccs3)S(=O)(=O)c3ccc4c(c3)OCCO4)cc2c1	CAL PDZ FP-1 33.8
CCNC(=O)Nc1ccc2c(c1)C(=O)N(C)[C@H]1CC[C@H](CC(=O)NCc3ccccc3F)O[C@H]1CO2	none (no result: CaV13 FRET inh, CAL PDZ FP-1, CAL PDZ FP-2)
O=C(NCc1cccnc1)c1ccc(NC(=O)c2ccco2)cc1	CAL PDZ FP-1 135
Cc1cc2oc(C(=O)Nc3ccc(S(=O)(=O)Nc4ncccn4)cc3)cc(=O)c2cc1Cl	CAL PDZ FP-1 90
Cc1ccc(C(=O)NN2C(=O)c3ccc(S(=O)(=O)c4ccc(C(=O)O)cc4)cc3C2=O)cc1	CAL PDZ FP-1 47
CSc1ccccc1OCc1cc(C(=O)N2CCN(c3ccccc3)CC2C)no1 (stereo not drawn)	CAL PDZ FP-1 69 (no result: CaV13 FRET inh)
CCNC(=O)[C@H]1[C@H](CO)[C@H]2Cn3c(ccc(-c4ccccc4F)c3=O)[C@@H]1N2CC	none (no result: CaV13 FRET inh, CAL PDZ FP-1, CAL PDZ FP-2)
COc1ccc(C(C)(C)C)cc1NC(=O)COC(=O)c1cnc(C)cn1	none
COCCNC(=O)C(=O)NCCN1CCOCC1	none (no result: CaV13 FRET inh)
CC(C)NC(=O)Nc1cccc2c1O[C@@H](CN(C)Cc1ccc(C(=O)O)cc1)[C@@H](C)CN([C@@H](C)CO)C2=O	none (no result: CaV13 FRET inh, CAL PDZ FP-1, CAL PDZ FP-2)
Cc1noc(C)c1NC(=O)Nc1ccc2c(c1)CC(=O)N([C@@H](C)CO)C[C@@H](C)[C@@H](CN(C)CC1CC1)O2	none (no result: CaV13 FRET inh, CAL PDZ FP-1, CAL PDZ FP-2)
N#Cc1c(NCCCO)nc(NCc2ccccc2)c2c1CCN(Cc1ccccc1)C2	CaV13 FRET inh 32 (no result: CAL PDZ FP-2)
Cc1cccc(OCC(=O)N2CCCc3ccccc32)c1	CAL PDZ FP-1 71
Cc1noc(C)c1S(=O)(=O)Nc1ccc2c(c1)C(=O)N([C@H](C)CO)C[C@@H](C)[C@@H](CN(C)C(=O)CCCN(C)C)OCCCC[C@@H](C)O2	none (no result: CaV13 FRET inh, CAL PDZ FP-1, CAL PDZ FP-2)
O=C(COC(=O)c1cn(-c2ccccc2)nc1-c1ccccc1)Nc1ncc(Cl)cc1Cl	CAL PDZ FP-1 77
C=CCn1c(CNc2ccccc2)nnc1SCC(=O)N/N=C/c1ccc(O)cc1O	ARNT-TACC3 inh 58 (no result: CaV13 FRET inh, CAL PDZ FP-1)
C[N+](C)(CC#N)C/C=C\c1ccccc1	CAL PDZ FP-1 76
CN1CCC(OC(=O)COc2ccccc2)CC1	none
CC(=O)c1cccc(OCC(=O)N2CCCc3ccccc32)c1	none (no result: CAL PDZ FP-1)
O=C(COC(=O)c1ccc([N+](=O)[O-])o1)NC1CCCC1	ARNT-TACC3 inh 48 (no result: CAL PDZ FP-1)
O=C(COC(=O)c1ccc([N+](=O)[O-])o1)NC1CCS(=O)(=O)C1 (stereo not drawn)	ARNT-TACC3 inh 31
COc1ccc(OC)c(C(O)c2nc3ccccc3n2C(C)C)c1 (stereo not drawn)	none
